Data published in ChEMBL document CHEMBL1811874, “The effect of sulfonate leaving groups on the hypoxia-selective toxicity of nitro analogs of the duocarmycins” (Bioorg Med Chem, 2011).
In brackets after ≈: the same amount, converted by molar mass.

Columns and labels:
HT-29 [1] = assay: Hypoxic cytotoxicity ratio, ratio of IC50 for human HT-29 cells in oxic (aerobic) condition to IC50 for human HT-29 cells in hypoxic (anoxic) conditions; format: functional
Summary of the method: (§1)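 HCR was calculated as IC50(oxic)/IC50(hypoxic) after 4 h drug exposure at 20% O₂ or <20 ppm O₂, with SRB read-out 5 days later.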

HT-29 [2] = assay: Cytotoxicity against human HT-29 cells assessed as reduction of cell density incubated for 4 hrs in oxic (aerobic) condition measured 5 days post dose by SRB assay; format: functional, cell-based
Summary of the method: (§2)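 Log-phase monolayers given a 4 h drug exposure under aerobic (20% O₂) or anoxic (<20 ppm O₂) conditions. Cells were then stained with sulforhodamine B 5 days later. IC50 was interpolated as the concentration that cut cell density to 50% of same-plate controls. Values are means of two to seven experiments.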

SK-OV-3 [3] = assay: Cytotoxicity against human SKOV3 cells assessed as reduction of cell density incubated for 4 hrs in hypoxic (anoxic) condition measured 5 days post dose by SRB assay; format: functional, cell-based; summary of the method: as §2
SK-OV-3 [4] = assay: Cytotoxicity against human SKOV3 cells assessed as reduction of cell density incubated for 4 hrs in oxic (aerobic) condition measured 5 days post dose by SRB assay; format: functional, cell-based; summary of the method: as §2
[5] = Solubility in alphaMEM culture medium containing 5% FCS at 22 degC; format: physicochemical
Summary of the method: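 Solubility was measured in αMEM with 5% FCS, equilibrated with 5% CO₂/air, at 22 °C.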

SK-OV-3 [6] = assay: Hypoxic cytotoxicity ratio, ratio of IC50 for human SKOV3 cells in oxic (aerobic) condition to IC50 for human SKOV3 cells in hypoxic (anoxic) conditions; format: functional; summary of the method: as §1
HT-29 [7] = assay: Cytotoxicity against human HT-29 cells assessed as reduction of cell density incubated for 4 hrs in hypoxic (anoxic) condition measured 5 days post dose by SRB assay; format: functional, cell-based; summary of the method: as §2
CHO-AA8 = assay: Cytotoxicity against chinese hamster ovary AA8 cells incubated for 4 hrs; format: functional, cell-based; settings: Cricetulus griseus, CHO-AA8, 4 h
EMT6 = assay: Cytotoxicity against mouse EMT6 cells; format: functional, cell-based
SK-OV-3 [8] = assay: Cytotoxicity against human SKOV3 cells; format: functional, cell-based
Summary of the method: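 Log-phase SKOV3 ovarian carcinoma monolayers were exposed to drug for 4 h under aerobic (20% O₂) or anoxic (<20 ppm O₂) conditions, then stained with sulforhodamine B 5 days later. IC50 was interpolated as the concentration that cut cell density to 50% of same-plate controls, given as mean ± SEM of 2–7 experiments. HCR is IC50(oxic)/IC50(hypoxic), taken as means of intraexperiment ratios.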

| SMILES | Ratio IC50 (HT-29 [1]) | IC50 (HT-29 [2]) [nM] | IC50 (SK-OV-3 [3]) [nM] | IC50 (SK-OV-3 [4]) [nM] | solubility [5] [µM] | Ratio IC50 (SK-OV-3 [6]) | IC50 (HT-29 [7]) [nM] | IC50 (CHO-AA8) [nM] | IC50 (EMT6) [nM] | IC50 (SK-OV-3 [8]) [nM] |
| --- | --- | --- | --- | --- | --- | --- | --- | --- | --- | --- |
| O=C(c1cc2cc(OCCO)ccc2[nH]1)N1CC(COS(=O)(=O)Cc2ccccc2)c2c1cc([N+](=O)[O-])c1ccccc21 (stereo not drawn) | 2.4 | 1800 | 210 | 1200 | 46 (≈ 27.7 µg/mL) | 7.1 | 660 |  |  |  |
| COc1ccc(/C=C/C(=O)N2CC(COS(=O)(=O)Cc3ccccc3)c3c2cc([N+](=O)[O-])c2ccccc32)cc1O (stereo not drawn) | 1.1 | 1000 | 160 | 570 | 35 (≈ 20.1 µg/mL) | 3.9 | 1000 |  |  |  |
| COc1cc2cc(C(=O)N3CC(COS(=O)(=O)c4ccc(C)cc4)c4c3cc([N+](=O)[O-])c3ccccc43)[nH]c2c(OC)c1OC (stereo not drawn) | 28 | 12000 | 220 | 8800 | 89 (≈ 56.2 µg/mL) | 72 | 470 |  |  |  |
| Cc1ccc(S(=O)(=O)OCC2CN(C(=O)c3cc4cc(OCCO)ccc4[nH]3)c3cc([N+](=O)[O-])c4ccccc4c32)cc1 (stereo not drawn) | 0.81 | 3300 | 770 | 3000 | 29 (≈ 17.4 µg/mL) | 2.8 | 2700 |  |  |  |
| COc1ccc2[nH]c(C(=O)N3CC(COS(=O)(=O)c4ccc(C)cc4)c4c3cc([N+](=O)[O-])c3ccccc43)cc2c1 (stereo not drawn) | 7.9 | 6500 | 380 | 11000 | 12 (≈ 6.86 µg/mL) | 34 | 700 |  |  |  |
| Nc1cc2c(c3ccccc13)C(CCl)CN2C(=O)c1cc2cc(OCCO)ccc2[nH]1 (stereo not drawn) |  |  | 4.2 | 3.3 | 22 (≈ 9.59 µg/mL) | 0.8 |  |  |  |  |
| COc1cc2cc(C(=O)N3CC(COS(C)(=O)=O)c4c3cc(N)c3ccccc43)[nH]c2c(OC)c1OC (stereo not drawn) |  |  |  |  | 15 (≈ 7.88 µg/mL) |  |  |  |  |  |
| COc1cc2cc(C(=O)N3CC(CCl)c4c3cc([N+](=O)[O-])c3ccccc43)[nH]c2c(OC)c1OC (stereo not drawn) |  | 3400 | 1700 | 4200 | 5 (≈ 2.48 µg/mL) |  | 1600 |  |  |  |
| COc1cc2cc(C(=O)N3CC(CCl)c4c3cc(N)c3ccccc43)[nH]c2c(OC)c1OC (stereo not drawn) |  |  |  |  |  |  |  | < 1 | 0.4 | 1.2 |
| CN(C)CCOc1ccc2[nH]c(C(=O)N3CC(CCl)c4c3cc([N+](=O)[O-])c3ccccc43)cc2c1 (stereo not drawn) |  | 470 | 870 | 1400 | 193 (≈ 95.1 µg/mL) |  | 480 |  |  |  |
